ChEMBL document CHEMBL4049390, “Combination of amino acid/dipeptide with ligustrazine-betulinic acid as antitumor agents” (Eur J Med Chem, 2017)
pIC50: −log10 of the molar value. Active and inactive are the calls of the source. No cut-off for these calls is given here.

Tests used:
[1] = tested on: HepG2; test: Antiproliferative activity against human HepG2 cells after 72 hrs by MTT assay; format: functional, cell-based; conditions: HepG2, 72 h
Procedure, shortened: (§1)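 MTT assay. Log-phase cells were seeded at 3×10^3 cells/well and left overnight, then exposed to serial dilutions of compound (DMSO solutions) for 72 h in RPMI 1640 with 10% heat-inactivated FBS at 37 °C, 5% CO2. MTT (5 mg/mL, 20 µL) was added for 4 h at 37 °C and the formazan dissolved in DMSO. A490 was read. % inhibition = (1 − sample OD/control OD)×100; IC50 is the 50% growth-inhibition concentration. Triplicates, n = 3 independent experiments.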

[2] = tested on: A549; test: Antiproliferative activity against human A549 cells after 72 hrs by MTT assay; format: functional, cell-based; conditions: A549, 72 h; procedure, shortened: as §1
[3] = tested on: HepG2; test: Potency index, ratio of cisplatin IC50 to compound IC50 for human HepG2 cells; format: functional
Procedure, shortened: (§2)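 Ratios were calculated from MTT IC50 values (72 h exposure, A490 read-out, n = 3). Potency index = cisplatin IC50 / compound IC50. Therapeutic index = MDCK IC50 / tumour-line IC50.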

[4] = tested on: HeLa; test: Potency index, ratio of cisplatin IC50 to compound IC50 for human HeLa cells; format: functional; procedure, shortened: as §2
[5] = tested on: HepG2; test: Induction of apoptosis in human HepG2 cells assessed as cell shrinkage at 1.5 uM after 72 hrs by Giemsa staining based fluorescent microscopic method; format: functional
Procedure, shortened: (§3)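 HepG2 cells were seeded at 4×10^3 cells/well in 6-well plates overnight, then treated at 1.5, 3 or 6 µM for 72 h. Cells were washed in PBS, fixed in cold methanol, stained with 6% Giemsa for 5 min, rinsed with water and dried. Morphology was examined microscopically at 200×, with apoptotic cells marked in representative fields.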

[6] = tested on: HepG2; test: Induction of apoptosis in human HepG2 cells assessed as nuclear fragmentation at 1.5 to 6 uM after 72 hrs by Giemsa staining based fluorescent microscopic method; format: functional, cell-based; procedure, shortened: as §3
[7] = tested on: HepG2; test: Induction of apoptosis in human HepG2 cells assessed as viable cells at 2 uM after 72 hrs by Annexin-V-FITC/propidium iodide staining based flow cytometry (reference value: 93.2%); format: functional; conditions: HepG2, 72 h, read-out: Activity
[8] = tested on: HepG2; test: Induction of apoptosis in human HepG2 cells assessed as viable cells at 4 uM after 72 hrs by Annexin-V-FITC/propidium iodide staining based flow cytometry (reference value: 93.2%); format: functional; conditions: HepG2, 72 h, read-out: Activity
[9] = tested on: HepG2; test: Induction of apoptosis in human HepG2 cells assessed as early apoptotic cells at 4 uM after 72 hrs by Annexin-V-FITC/propidium iodide staining based flow cytometry (reference value: 3.7%); format: functional
[10] = tested on: HepG2; test: Induction of apoptosis in human HepG2 cells assessed as late apoptotic cells at 4 uM after 72 hrs by Annexin-V-FITC/propidium iodide staining based flow cytometry (reference value: 2.6%); format: functional
[11] = tested on: HepG2; test: Induction of apoptosis in human HepG2 cells assessed as necrotic cells at 4 uM after 72 hrs by Annexin-V-FITC/propidium iodide staining based flow cytometry (reference value: 0.5%); format: functional
[12] = tested on: HepG2; test: Induction of apoptosis in human HepG2 cells assessed as increase in intracellular calcium level by measuring mean fluorescence intensity after 72 hrs by Fluo-3AM dye based flow cytometry; format: functional, cell-based
Procedure, shortened: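 Intracellular Ca2+: HepG2 cells (1×10^5/well, 6-well) were grown 24 h, then treated at 2, 3 or 4 µM for 72 h. Cells were harvested, washed in cold PBS and resuspended in HBSS with 10 µM Fluo-3AM for 30 min at 37 °C in the dark. Flow cytometry used 488 nm excitation; the read-out is mean fluorescence intensity.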

[13] = tested on: HepG2; test: Induction of apoptosis in human HepG2 cells assessed as increase in intracellular calcium level by measuring mean fluorescence intensity at 2 uM after 72 hrs by Fluo-3AM dye based flow cytometry (reference value: 1992); format: functional
Procedure, shortened: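 HepG2 cells at 1×10^5 cells/well were grown 24 h, then treated with compound for 72 h. Cells were harvested, washed in cold PBS and resuspended in HBSS containing 10 µM Fluo-3 AM for 30 min at 37 °C in the dark. Flow cytometry used 488 nm excitation; the read-out was mean fluorescence intensity against an untreated control.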

C=C(C)[C@@H]1CC[C@]2(C(=O)OCc3nc(C)c(C)nc3C)CC[C@]3(C)[C@H](CC[C@@H]4[C@@]5(C)CC[C@H](OC(=O)[C@H](C)NC(=O)CNC)C(C)(C)[C@@H]5CC[C@]43C)[C@@H]12 was tested, and the pIC50 [1] was 5.51, the pIC50 [2] was 5.49 and the “Ratio IC50” value [3] was 2. The “Ratio IC50” value [4] was 2, the Activity [5] was “Active” and the Activity [6] was “Active”. The viability at 2 µM [7] was 88%, the viability at 4 µM [8] was 62.2% and the Activity [9] was 29.9%. The Activity [10] was 6.9%, the Activity [11] was 1% and the Activity [12] was “Dose-dependent effect”. It also gave a Flu intensity [13] of 2743.
